Experimental data collected from several papers.
Compare with care: the assays were run in different laboratories.
Target: NT-3 growth factor receptor (NTRK3, Homo sapiens, UniProt Q16288)

C#Cc1n[nH]c2c(-c3cn(C(C)c4ccccn4)c(=O)[nH]c3=O)cc(F)cc12 (centres unmarked)  inhibition (enzyme activity, inhibitor; 1 µM): 12.3%
Cn1cncc1[C@@](O)(COc1ccc(C#N)cc1-c1ccc(OC(F)(F)F)cc1)c1ccc(C#N)cc1  remaining binding (cell-free assay, competition with immobilised ligand; 1 µM): 99%
COc1ncccc1-c1cnn2ccc(N3CCN(C(=O)OC(C)C)CC3)nc12  remaining binding (binding, competition with immobilised ligand; 1 µM): 50%
O=c1[nH]c2ccccc2n1C1CCN(Cc2ccc(-c3[nH]c4cc5ncnc5cc4nc3-c3ccccc3)cc2)CC1  remaining signal (cell-free assay; 0.5 µM): 116%
Cc1nn(C)cc1-c1nc2c(N3CCN(Cc4ccc(Cl)cc4)CC3)c(Cl)cnc2[nH]1  remaining binding (binding, competition with immobilised ligand; 1 µM): 57%
N#CC1(c2ccccn2)CCN(Cc2cc(C(=O)O)c(=O)n3ccccc23)CC1  remaining binding (cell-free assay, competition with immobilised ligand; 1 µM): 70%
C#Cc1n[nH]c2c(-c3cn([C@@H](C)c4ccccc4)c(=O)[nH]c3=O)cc(F)cc12  inhibition (enzyme activity, inhibitor; 0.1 µM): 11.4%
Cn1cc(-c2cccc(N3CCc4c(sc5c4CC(C)(C)C5)C3=O)c2CO)cc(Nc2ccncn2)c1=O  inhibition (enzyme activity, inhibitor; 1 µM): -8%
Nc1ncc(-c2nc(N3CCOCC3)nc(N3CCOCC3)n2)c(C(F)F)n1  remaining binding (cell-free assay, competition with immobilised ligand; 10 µM): 87%
Cn1cc(-c2cc(F)cc(N3CCn4c(cc5c4CCCC5)C3=O)c2CO)cc(Nc2ccc(N3CCN(C4COC4)CC3)cn2)c1=O  inhibition (enzyme activity, inhibitor; 0.1 µM): 15%
CC(C)(C)c1cc(C=C(C#N)C#N)cc(Br)c1O  remaining activity (enzyme activity, inhibitor; 0.5 µM): 104%
